High-throughput results as filed in PubChem.
EBV LMP1 NFkB: Epstein-Barr LMP1 NF-kappaB reporter inhibition | LMP1-induced NF-kappaB luciferase reporter cells, luminescence | inhibition, % at 12.5 µM | 350,000 compounds, 0.69% hits; in the data active = inhibition above about 41%;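 also: 0% = neutral control wells and 100% = reference inhibitor control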
PAX8 reporter: PAX8 transcriptional activity inhibition; 360,000 compounds, 1.2% hits; RMG-I TPO-luciferase reporter, SteadyGlo, 24 h; inhibition, % at 12.6 µM; AID 652154;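 active = mean replicate inhibition at least 60% with every replicate also reaching 60%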;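 also: luciferase light reporting Pax8 driven TPO promoter activity; plate controls were median of neutral control wells for no effect and mitoxantrone controls for full effect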
FN deposition inh: fibronectin deposition inhibition; AH1F fibroblasts, Alexa488-fibronectin deposition fluorescence, overnight; inhibition, % at 12.6 µM; 350,000 compounds, 0.086% hits;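 active = mean inhibition across replicates of 30% or more, regardless of how many single replicates reach that level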;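 also: positive control wells lacked labelled fibronectin entirely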
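Assay system: AH1F fibroblasts / Quantity: 10000 cells per well / Medium: DMEM plus 2% serum, read in PBS / Reagent: labelled fibronectin 24 nM / Dosing: single dose, pinned / Times: 1 h cell attachment, overnight exposure to compound and label / Signal: fluorescence, ex 485 nm, em 525 nm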
Shn3 inh set2: inhibitors of Schnurri-3 3'UTR reporter in osteoblasts; 360,000 compounds, 0.52% hits; Clone20 osteoblast Shn3 3'UTR firefly luciferase, 24 h; AID 588674; inhibition, % at 12.5 µM;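 active = mean inhibition of at least 75% with every replicate also reaching 75%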;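 also: 0% = median of neutral control wells and 100% = pilot-screen positive control compound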
aSyn 5UTR inh: 5' untranslated region of α-synuclein, MLPCN primary screen | 300,000 compounds, 0.82% hits | alpha-synuclein 5'UTR reporter, inhibitor activity | AID 1813 | inhibition, % (tested at 7.5 µM); in the data active = inhibition above about 60%;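 also: H4 neuroglioblastoma cells stably carrying SNCA 5'UTR luciferase fusion; 0% = DMSO wells and 100% = positive control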
EWS-Fli inh: blocks EWS/Fli oncoprotein-driven transcription; A673 NR0B1-luciferase reporter, viability-normalised; inhibition, % at 12.6 µM; 350,000 compounds, 0.67% hits; AID 651661;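 active = mean inhibition of at least 50% after viability correction, with every replicate also passing that limit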;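 also: firefly luciferase signal divided by Alamar Blue viability fluorescence both relative to DMSO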
Active calls of the source: *; / = no result shown. Sampled rows, rich in hits. Any-hit rate of the full collection: about 2.1%.

SMILES	EBV LMP1 NFkB	PAX8 reporter	FN deposition inh	Shn3 inh set2	aSyn 5UTR inh	EWS-Fli inh
O=C(C1CC1)N1[C@H](CO)[C@@H](c2ccccc2)C12CN(CCC(F)(F)F)C2	/	/	-3.6	/	/	-9.3
COCc1nnc(NC(=O)CCS(=O)(=O)c2ccccc2)s1	6.8	66.5*	4.8	-3.9	-15.3	-9.1
CCN1CCN(Cc2ccc(NC(=O)c3cc(NC(=O)c4nccnc4N)cc(OC)c3)cc2C(F)(F)F)CC1	0.6	-12.7	-4.6	-38.5	-23.3	0.9
Cc1cc(C)c(S(=O)(=O)Nc2ccccn2)c(C)c1	-1.5	-17.6	1.9	-4.3	10.7	16.4
Nc1ccc2nc(-c3ccc(N)c(Cl)c3)[nH]c2c1	-10.8	/	/	-49.7	-114.7	/
C[C@@H]1CCCCO[C@H](CN(C)Cc2ccc(C(=O)Nc3ccccc3N)cc2)[C@@H](C)CN([C@H](C)CO)C(=O)c2cc(NS(=O)(=O)c3ccccc3)ccc2O1	/	21.6	-7.2	/	/	-4.5
COc1ccc(/C=N/Nc2ccc(C(=O)O)cc2)c(OC)c1OC	-8.3	-89.0	-3.9	-37.0	-118.3	-74.4
COCC(=O)N1C[C@@H]2[C@H](c3ccccc31)[C@H](CO)N2C(=O)NC(C)C	/	6.9	/	/	/	8.8
C[C@H](NC(=O)N(C)C[C@@H]1OCc2ccccc2-c2c(n(C)c3ccccc23)C(=O)N([C@H](C)CO)C[C@H]1C)c1ccccc1	/	-9.4	-0.1	/	/	7.5
CN(C)c1cccc2c(S(=O)(=O)NCC3CCN(C(=O)C(=O)c4cc5ccccc5o4)CC3)cccc12	/	62.0*	14.2	/	/	10.4
COc1ccc([Si](C)(C)[C@@H]2[C@@H](CCO)O[C@]3(C(=O)N4c5c(cc(OC)cc53)C(C)=CC4(C)C)[C@H]2C)cc1	/	106.2*	/	/	/	31.2
COc1ccc(/C=C2\COc3ccccc3C2=O)cc1OC	2.5	-14.6	11.9	11.5	-27.9	/
CCOC(=O)C1CCN(C(=O)C(C)N(c2ccc(Oc3ccccc3)cc2)S(C)(=O)=O)CC1 (stereo unspecified)	21.0	-0.8	-9.1	87.1*	-6.5	-4.8
C[C@H]1CN([C@@H](C)CO)C(=O)c2cccc(NC(=O)Nc3cccc4ccccc34)c2O[C@H]1CN(C)C(=O)Nc1ccccc1	/	/	/	/	/	3.5
CCOc1ccc(C(C#N)N2CCOCC2)cc1OC (stereo unspecified)	-10.8	3.3	6.4	-10.9	-16.8	/
CC(C)c1ccc(NC(=O)Nc2nc(C(N)C(C)C)cs2)cc1 (stereo unspecified)	/	42.6	-3.0	14.2	/	28.4
COC(=O)/C(=C\Nc1ccc(Cl)cc1Cl)NC(=O)c1ccc(OC)cc1	-5.6	16.9	0.4	4.1	-47.7	53.3*
Cc1cc(C(=O)Nc2nc(-c3ccccn3)cs2)ccc1[N+](=O)[O-]	13.0	25.0	3.6	33.0	31.1	11.9
CC(=O)Nc1ccc(N2CCOCC2)c(S(=O)(=O)Nc2ccccc2Cl)c1	-9.3	2.3	13.0	0.2	/	-0.5
CCC(C)[C@H]1CNC(=S)N1CCc1cc(C(F)(F)F)cc(C(F)(F)F)c1 (stereo partly specified)	6.6	6.4	5.6	97.1*	19.1	19.9
CCC(=O)N1CC2(C1)[C@@H](c1ccccc1)[C@@H](CO)N2CC1CC1	/	-5.3	-9.2	/	/	9.9
COC(=O)c1cc(OC)c(OC)cc1NC(=S)Nc1cc(Cl)ccc1OC	-1.7	77.9*	6.1	-4.9	15.2	3.4
COc1ccc(S(=O)(=O)Nc2ccc3c(c2)CC(=O)N([C@@H](C)CO)C[C@H](C)[C@H](CN(C)S(=O)(=O)c2cn(C)cn2)O3)cc1	/	-5.1	5.7	/	/	-3.3
Cc1cccc(NC(=O)C2CCN(S(=O)(=O)c3c(C)noc3/C=C/c3ccco3)CC2)n1	-0.9	62.3*	7.0	29.0	-2.2	/
Cc1ccc2[nH]c(C(F)(F)F)cc(=O)c2c1	6.3	-9.1	3.5	-13.7	7.6	12.2
SMILES	EBV LMP1 NFkB	PAX8 reporter	FN deposition inh	Shn3 inh set2	aSyn 5UTR inh	EWS-Fli inh
Cc1ccc(S(=O)(=O)Nc2cccc3c2O[C@@H](CN(C)CC2CC2)[C@H](C)CN([C@H](C)CO)C3=O)cc1	/	-7.8	/	/	/	-3.3
CCC(=O)N1[C@H](CO)[C@H](c2ccc(C3=CCCCC3)cc2)[C@H]1CNCC1CCC1	/	/	-3.0	/	/	1.1
CCOc1ccccc1C(=O)Nc1ccccc1C(N)=O	5.2	/	-4.4	4.2	-8.8	/
CC/C(=C/c1ccccc1)c1cccc2[nH]c3c(OC)cccc3c12	-6.8	-2.8	0.1	85.7*	5.5	1.7
Cc1ccc(-c2ccc([C@@H]3[C@H](CO)N4CCCCN(C(=O)Nc5cccc(F)c5)C[C@@H]34)cc2)cc1	/	81.4*	/	/	/	32.4
Cc1ccc(S(=O)(=O)N(C)C[C@@H]2Oc3ccc(NC(=O)Nc4ccc5c(c4)OCO5)cc3CC(=O)N([C@@H](C)CO)C[C@@H]2C)cc1	/	52.5	/	/	/	63.4*
